SIAE primary: human SIAE inhibition, primary screen; Q9HAT2; SIAE FP-Rh probe binding, fluorescence polarization; inhibition, % at 9.66 µM; 370,000 compounds, 0.69% hits; AID 1053197;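 active = inhibition above a cutoff: mean of compounds within the control limits plus 3 SD of those, cut at about 17% in these data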
PRMT1 FP inh: blocks human protein arginine methyltransferase 1 | Q99873 | recombinant PRMT1, activity-based probe fluorescence polarization | inhibition, % at 2.79 µM | 370,000 compounds, 1.3% hits | AID 652257;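 active = inhibition above about 21% made by adding two undisclosed values, limit read from the data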
Target sequence (Q99873 whole entry, looked up): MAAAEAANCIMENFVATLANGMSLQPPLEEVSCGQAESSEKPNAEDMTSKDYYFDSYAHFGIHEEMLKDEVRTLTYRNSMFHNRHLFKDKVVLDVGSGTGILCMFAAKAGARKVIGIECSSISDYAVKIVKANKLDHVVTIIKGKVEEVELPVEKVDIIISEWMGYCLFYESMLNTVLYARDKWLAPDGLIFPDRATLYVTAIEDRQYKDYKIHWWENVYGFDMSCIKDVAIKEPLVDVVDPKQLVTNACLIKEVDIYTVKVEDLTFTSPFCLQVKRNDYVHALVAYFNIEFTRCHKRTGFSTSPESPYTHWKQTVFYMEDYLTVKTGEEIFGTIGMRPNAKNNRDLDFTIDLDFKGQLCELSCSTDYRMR
ABHD4 inh: inhibitors of mouse ABHD4; Q8VD66; purified mABHD4, FP-Rh probe fluorescence polarization; inhibition, % at 8.92 µM; 370,000 compounds, 0.54% hits; AID 720543;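 active = inhibition exceeding the mean over every tested compound plus 3 SD, cut at about 30% in these data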
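Test system: mABHD4 protein; Read-out basis: % inhibition; Incubation: 45 min + 60 min at 25 °C; Repeats: single replicate; Technique: fluorescence polarization with parallel and perpendicular emission, 525/598 nm; Compound: 8.92 µM, single dose; Benchmarks: full inhibition S159A mutant plus DMSO, zero as sample-well median.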
TCR-CD3 inh: blocks the human TCR-CD3 interaction; TAMRA-labeled TCR probe fluorescence, biochemical; inhibition, % at 9.4 µM; 360,000 compounds, 0.37% hits; AID 651800; in the data active = inhibition above about 19%;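 also: recombinant mutant TCR 2C K166C tagged with TAMRA read by polarization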
rCAG binder: binds r(CAG) RNA repeats. 370,000 compounds, 1.3% hits. r(CAG) RNA repeat, TO-PRO-1 dye displacement fluorescence. AID 651821. inhibition, % at 3 µM;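 active = inhibition above the plate cutoff, the mean of all test compounds on that plate plus 3 SD, cut at about 35% in these data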;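 also: higher means more dye released from RNA so lower well fluorescence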
PRMT1 confirm: PRMT1 (human) inhibition, FP confirmation. AID 687036. inhibition, % at 2.79 µM. 3,300 compounds, 42% hits. shares compounds with PRMT1 FP inh. recombinant His-PRMT1, activity-based probe fluorescence polarization;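 active = mean inhibition across replicates above the hit cutoff derived for the earlier primary screen, cut at about 22% in these data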
Hits are given with their value; n = inactive; x = no result shown. An excerpt weighted towards active compounds, which were near 3.3% of everything screened.

SMILES	SIAE primary	PRMT1 FP inh	ABHD4 inh	TCR-CD3 inh	rCAG binder	PRMT1 confirm
COC(=O)c1ccc2nc(Nc3nc4ccc(F)cc4s3)sc2c1	n	n	n	n	n	x
COc1ccc2ccccc2c1C=NNC(=O)c1cc(-c2ccc(C)cc2)n[nH]1	n	n	n	x	n	x
COC(CNC(=O)[C@H](Cc1ccccc1)NC(C)(C)C(=O)NC1CCCCC1)OC	n	n	n	x	x	x
CC1(C)C2CCC(CN=C(N)CSS(=O)(=O)O)C1C2 (stereo unspecified)	n	88	n	n	n	69
O=C(Nc1ccccc1N1CCOCC1)c1cccc2ccccc12	n	n	n	n	n	x
O=[N+]([O-])c1ccc(S(=O)(=O)N2CCSC2c2ccco2)cc1 (stereo unspecified)	n	46	n	n	n	33
Nc1ccc2c(c1)C(=O)c1cc(Cl)c(Cl)cc1-2	n	n	n	n	n	x
COc1ccc(OC)c(-n2c(=S)[nH]c3c(sc(=S)n3-c3ccccc3)c2=O)c1	n	65.4	n	n	n	n
CCOc1ccc(OCC(=O)OCc2csc(CC(=O)Nc3ccccc3C)n2)cc1	n	n	n	n	n	x
CC1(C)CCN2CCC(C)(C)c3c(O)ccc1c32	n	54	n	n	n	n
O=C(Nc1nc(-c2ccco2)c(-c2ccco2)s1)c1ccc(F)cc1F	n	34	n	n	n	n
CC(=O)Oc1ccc(N2C(=O)C3C4C=CC(CO)(O4)C3C2=O)cc1 (stereo unspecified)	n	84.7	n	n	n	79.3
Cc1c(N=C2C=CC(=O)c3ccccc32)c(=O)n(-c2ccccc2)n1C	n	n	n	n	n	x
COC(=O)C1CN(Cc2ccc(OC)cc2)CCS(=O)(=O)N1Cc1cn(Cc2ccc(Cl)cc2)nn1 (stereo unspecified)	n	n	n	x	n	x
CCOC(=O)C1=C(C)N=c2s/c(=C/c3cccc([N+](=O)[O-])c3O)c(=O)n2C1c1cc(OC)c(OC)c(OC)c1 (stereo unspecified)	n	44	n	n	n	40
N#Cc1ccccc1N1CCN(S(=O)(=O)c2ccc3c(c2)CCC(=O)N3)CC1	n	n	n	x	n	x
Cc1cccc(C)c1Nc1n[nH]c(=S)s1	n	31.9	n	n	n	n
COc1cccc(NC(=O)NC2CCCCN(Cc3ccc(C)cc3)C2=O)c1 (stereo unspecified)	n	n	n	x	n	x
Cc1cccc(C(=O)Nc2nc3ncccn3c2-c2ccc(F)cc2)c1	n	n	n	x	n	x
Oc1ccccc1C(=S)N1CCN(C(=S)c2ccccc2O)CC1	n	42	n	n	n	n
Cc1nc2sccn2c(=O)c1S(=O)(=O)NCc1ccccc1	n	n	n	n	n	x
O=C(CCc1ccccc1)NN1C(=O)C2C3C=CC(O3)C2C1=O (stereo unspecified)	n	56.7	n	n	n	n
Cc1c(/C=N/NC(=O)c2ccc(O)cc2)c2ccccn2c1C(=O)c1ccc(F)cc1	n	n	n	n	n	x
Cc1cc(C)nc(Nc2nc(-c3ccccc3)cs2)n1	n	n	n	n	n	x
O=C1CCC[C@H]2C[C@H](NCc3ccccc3F)CC[C@]23CCCN13	n	n	n	x	x	x
SMILES	SIAE primary	PRMT1 FP inh	ABHD4 inh	TCR-CD3 inh	rCAG binder	PRMT1 confirm
O=C1CSC(=S)N1N=Cc1c(O)ccc2ccccc12	n	35	45	n	n	33
CC(C)c1cc(=O)oc2c3c4c(cc12)CCCN4CCC3	n	n	n	n	n	x
O=S(=O)(c1ccccc1)c1cc(O)ccc1O	n	n	n	n	n	x
Cc1ccc(C)c(S(=O)(=O)Nc2ccc3scnc3c2)c1	n	35	n	n	n	n
Cc1cc(-c2ccco2)n(CC(=O)NCCCc2ccccc2)n1	n	47.0	n	n	n	n
Cc1sc(NC(=S)NC(=O)c2ccco2)c(C#N)c1C	n	49	n	n	n	n
Cc1ccc(-c2ccccc2)n1-c1cccc(C(=O)O)c1	n	62	n	n	n	n
Cc1cc(C)cc(N(CC(=O)NC2CCC(C)CC2)S(=O)(=O)c2ccccc2)c1 (stereo unspecified)	n	n	n	x	n	x
O=c1ccnc(SCn2nnc3ccccc3c2=O)[nH]1	n	43.9	n	n	n	n
Cc1[nH]n(-c2cccc(Cl)c2)c(=O)c1-c1ccccc1	n	n	n	n	n	x
O=C(O)c1ccc(/C=C2\SC(=S)N(NC(=O)c3ccccc3[N+](=O)[O-])C2=O)cc1	n	29	n	n	n	n
COC(=O)c1cc(-c2cccs2)c(=O)n2c1CCC2	n	n	n	x	n	x
CCOc1ccc(C(=O)Nc2cccc(C(=O)O)c2C)cc1Cl	n	n	n	n	n	x
CCNc1nc(NCC)n2c(SCC(=O)Nc3ccccc3F)nnc2n1	n	27	n	n	n	n
O=C(CSc1nnc(CNC(=O)c2ccco2)o1)Nc1nc2ccccc2s1	n	56	n	n	n	n
Oc1ccc(N2CCN(Cc3ccc(OCCCN4CCCCC4)cc3)CC2)cc1	n	28	n	n	n	n
Oc1c(C=NCc2ccccc2)sc2ccccc12	n	43	n	n	n	34
CN1/C(=C\C(=O)c2cccnc2)Sc2ccccc21	n	31	n	n	n	n
Cc1c(C2Nc3ccccc3NC3=C2C(=O)CC(C)(C)C3)cnn1C (stereo unspecified)	n	27	n	n	n	n
Nc1ccc(-n2cc(-c3ccccc3)[nH]c2=S)cc1	n	45	n	n	n	n
Clc1cccc(CNC2CCC23CCCCC3)c1 (stereo unspecified)	n	n	n	x	x	x
c1ccc(Nc2cccc(Nc3ccccc3)n2)cc1	n	37	n	n	n	42
COc1ccc(C2CC(c3cccs3)=NN2C(=O)CSc2nc(=O)n3cc(C)ccc3n2)cc1 (stereo unspecified)	n	n	n	n	n	x
Cc1ccc(-n2sc3ccccc3c2=O)cc1S(=O)(=O)N1CCCCC1	n	101	n	n	n	84
Cc1ccc(-n2c(SCC(=O)N/N=C/C=C\c3ccccc3[N+](=O)[O-])nnc2-c2ccccc2)cc1	n	n	n	x	n	x
SMILES	SIAE primary	PRMT1 FP inh	ABHD4 inh	TCR-CD3 inh	rCAG binder	PRMT1 confirm
COCCn1c(SCCN2CCOCC2)nc2c1c(=O)[nH]c(=O)n2C	n	38	n	n	n	40
Fc1cc(Br)ccc1COc1ccc(-c2nnco2)cc1	n	n	n	n	n	x
Cc1ccc(C)c2[nH]c(=O)c(CN(Cc3ccc4c(c3)OCO4)Cc3nnnn3Cc3ccco3)cc12	n	28.0	n	n	n	n
CC(C)(C)n1nnnc1CN1C2CCC1CC(NC(=O)Nc1ccccc1)C2 (stereo unspecified)	n	n	n	n	n	x
O=C(CSC1=NCCN1)C1COc2ccccc2O1 (stereo unspecified)	n	34	n	n	n	42
CCN(CC)C(=O)CSc1nnc2nnc3cc(OC)ccc3n12	n	29	n	n	n	26

Screening results as filed in PubChem BioAssay.
